Results collected from several papers.
Each line is one published result; the experiments were not run side by side.
Target: NT-3 growth factor receptor (NTRK3, Homo sapiens, UniProt Q16288)
Observed: enzyme activity
Mode: inhibitor

Structure (SMILES)	technique	tested at	inhibition
CC/C(=N\NC(=O)NCc1cccc(O)c1)c1ccc(O)c(C)c1O	–	0.1 µM	0.4%
CN1CC(Oc2cnc(C#N)cc2-c2ccn3nc(NC(=O)C4CC4)cc3c2)C1	–	1 µM	51%
O=C(Nc1ccc2[nH]ncc2c1)c1cccc(NC(=O)c2cc(C(F)(F)F)ccc2F)c1	FRET	1 µM	12.1%
CCOc1cc(-c2nncn2C)ccc1Nc1ncc2cc(C)nc(NCC(C)(C)C)c2n1	FRET	1 µM	< 15%
O=C(Nc1ccc(Br)cc1)Nc1cccc(C(=O)Nc2ccc3[nH]ncc3c2)c1	FRET	1 µM	13.7%
COc1cc2ncnc(Nc3ccc(Oc4ccccc4)cc3C)c2cc1OC	–	1 µM	13%
CCCS(=O)(=O)Nc1ccc(F)c(C(=O)c2c[nH]c3ncc(-c4ccc(Cl)cc4)cc23)c1F	–	1 µM	< 10%
COc1cc2ncnc(Nc3ccc(Oc4ccccc4)c(C)c3C)c2cc1OC	–	1 µM	3%
O=C(Cc1ccc(C(F)(F)F)cc1)Nc1cccc(C(=O)Nc2ccc3[nH]ncc3c2)c1	FRET	1 µM	21.9%
CNC(=O)c1cc2c(Oc3ccc(NC(=O)C4(C(=O)Nc5ccc(F)cc5)CC4)cc3)ccnc2cc1OC	radiometric	1 µM	79%
